Experimental data: paper PMC6912599 (European journal of medicinal chemistry, 2018)
Where two headings read alike, the source gives them in different places.

Assays:
tadpoles [1] = test: Loss of righting reflexes; format: in vivo, tadpole
α1β3γ2L GABAAR [2] = biological target: T1, α1β3γ2L GABAAR (Homo sapiens, UniProt P14867+P28472); test: Voltage clamp electrophysiology of α1β3γ2L GABAAR expressed in Xenopus oocytes; format: cell-based; settings: for enhancement of EC5 GABA-activated currents: 10 μM compound; for enhancement of EC5 GABA-activated currents / potentiation of EC5 GABA-activated chloride currents (up to): EC5 GABA (4 μM); for potentiation of EC5 GABA-activated chloride currents (up to): maximum concentration tested 100 μM
Target sequence in this assay (P18507 40-475 partner, one chain of several): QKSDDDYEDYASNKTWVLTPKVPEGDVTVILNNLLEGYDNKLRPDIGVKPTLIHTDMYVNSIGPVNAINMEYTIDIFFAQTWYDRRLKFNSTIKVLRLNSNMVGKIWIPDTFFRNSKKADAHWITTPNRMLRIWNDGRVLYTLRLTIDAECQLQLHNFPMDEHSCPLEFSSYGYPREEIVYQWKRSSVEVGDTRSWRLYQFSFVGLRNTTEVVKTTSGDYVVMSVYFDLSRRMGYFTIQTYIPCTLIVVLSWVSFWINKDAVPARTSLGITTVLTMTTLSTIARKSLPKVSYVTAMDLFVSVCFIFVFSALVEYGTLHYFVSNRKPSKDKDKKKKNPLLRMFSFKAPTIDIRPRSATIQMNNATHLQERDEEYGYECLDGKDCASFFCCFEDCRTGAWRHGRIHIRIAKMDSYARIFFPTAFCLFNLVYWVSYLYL

α1β3 GABAAR [3] = biological target: T2, α1β3 GABAAR (Homo sapiens, UniProt P14867+P28472); test: Voltage clamp electrophysiology of α1β3 GABAAR expressed in Xenopus oocytes; format: cell-based
T2 sequence (P14867 28-456): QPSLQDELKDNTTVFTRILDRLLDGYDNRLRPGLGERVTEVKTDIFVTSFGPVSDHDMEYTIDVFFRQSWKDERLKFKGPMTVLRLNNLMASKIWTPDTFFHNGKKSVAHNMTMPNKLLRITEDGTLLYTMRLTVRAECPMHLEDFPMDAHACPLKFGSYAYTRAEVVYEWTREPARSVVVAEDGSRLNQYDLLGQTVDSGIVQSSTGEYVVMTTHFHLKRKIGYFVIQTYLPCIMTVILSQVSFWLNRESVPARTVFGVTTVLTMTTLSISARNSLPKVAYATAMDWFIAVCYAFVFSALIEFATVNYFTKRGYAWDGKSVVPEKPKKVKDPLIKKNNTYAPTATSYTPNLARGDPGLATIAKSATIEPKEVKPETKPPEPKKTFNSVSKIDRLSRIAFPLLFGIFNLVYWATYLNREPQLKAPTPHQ
T2 sequence (P28472 26-473): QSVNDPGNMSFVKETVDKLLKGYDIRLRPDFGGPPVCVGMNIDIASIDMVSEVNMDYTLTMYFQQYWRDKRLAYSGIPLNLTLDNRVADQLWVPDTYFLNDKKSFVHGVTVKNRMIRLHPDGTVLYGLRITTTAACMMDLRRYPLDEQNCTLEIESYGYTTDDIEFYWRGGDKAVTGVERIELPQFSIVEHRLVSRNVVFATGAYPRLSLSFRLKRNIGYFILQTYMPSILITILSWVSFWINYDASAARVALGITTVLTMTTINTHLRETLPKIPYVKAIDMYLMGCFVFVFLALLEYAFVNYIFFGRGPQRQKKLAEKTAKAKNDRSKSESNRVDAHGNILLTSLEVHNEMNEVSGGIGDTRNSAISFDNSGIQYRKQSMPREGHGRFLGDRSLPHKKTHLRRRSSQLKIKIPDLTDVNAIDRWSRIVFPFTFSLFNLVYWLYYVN

α1Q242Wβ3γ2L receptors = α1Q242Wβ3γ2L receptors (Homo sapiens, UniProt P14867+P28472, Q269W); test: Electrophysiology of steroid site mutant α1Q242Wβ3γ2L receptors in oocytes; format: cell-based; settings: 10 μM steroid; EC5 GABA
Procedure, shortened: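 Female Xenopus laevis stage V oocytes were injected with up to 10 ng of α1Q242W, β3 and γ2L mRNA (1:1:3) and held ≥24 h. Two-electrode voltage clamp was run at −50 mV and 20–22°C, with ND96 (pH 7.4) superfusion at 2–3 mL/min.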

α1L264Tβ3γ2L receptors = α1L264Tβ3γ2L receptors (Homo sapiens, UniProt P14867+P28472, L291T); test: Direct activation of spontaneously gating α1L264Tβ3γ2L receptors in oocytes; format: cell-based
α1β3γ2L GABAAR [4] = biological target: T1, α1β3γ2L GABAAR; test: Modulation of 2 nM [3H]muscimol binding to α1β3γ2L GABAAR
Target sequence in this assay (P18507 40-475, one chain of several, further chain): as the sequence (P18507 40-475 partner, one chain of several) above

α1β3 GABAAR [5] = biological target: T2, α1β3 GABAAR; test: Modulation of 2 nM [3H]muscimol binding to α1β3 GABAAR
α1β3 GABAAR [6] = biological target: T2, α1β3 GABAAR; test: Inhibition of [3H]21-pTFDBzox-AP photolabeling of purified α1β3 GABAAR; format: binding; settings: for inhibition of photolabeling at high concentrations: same extent as 30 μM allopregnanolone
α1β3γ2 GABAAR = α1β3γ2 GABAAR (Homo sapiens, UniProt P14867+P28472); test: Inhibition of [3H]21-pTFDBzox-AP photolabeling of purified α1β3γ2 GABAAR; format: binding; settings: 30 μM; 0.8 μM [3H]21-pTFDBzox-AP
tadpoles [7] = settings: read-out: published anesthetic EC50s; tadpole LoRR; cited from earlier work

Chain of α1L264Tβ3γ2L receptors (P18507 40-475, one chain of several): as the sequence (P18507 40-475 partner, one chain of several) above
Chain of α1L264Tβ3γ2L receptors (P14867 28-456 L291T, one chain of several): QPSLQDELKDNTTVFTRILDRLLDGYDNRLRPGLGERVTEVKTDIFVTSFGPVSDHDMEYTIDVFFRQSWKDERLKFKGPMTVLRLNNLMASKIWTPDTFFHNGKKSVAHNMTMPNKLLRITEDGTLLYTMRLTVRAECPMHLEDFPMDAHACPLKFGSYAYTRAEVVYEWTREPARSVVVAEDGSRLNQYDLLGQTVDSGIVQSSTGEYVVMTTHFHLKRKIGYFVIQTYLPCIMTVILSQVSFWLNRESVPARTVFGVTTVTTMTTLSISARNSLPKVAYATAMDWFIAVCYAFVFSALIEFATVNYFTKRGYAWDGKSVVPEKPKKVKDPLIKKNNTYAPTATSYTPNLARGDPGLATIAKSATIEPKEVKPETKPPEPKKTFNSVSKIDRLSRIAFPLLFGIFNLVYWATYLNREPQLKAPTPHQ
Chain of α1Q242Wβ3γ2L receptors (P14867 28-456 Q269W, one chain of several): as the sequence (P14867 28-456 L291T, one chain of several) above, with Q242W, T264L counted along it
Chain of α1Q242Wβ3γ2L receptors (P18507 40-475 partner, one chain of several): as the sequence (P18507 40-475 partner, one chain of several) above
Chain of α1β3γ2 GABAAR (P18507 40-475 partner, one chain of several): as above

21-[4-(3-(Trifluoromethyl)-3H-diazirin-3-yl)benzoxy]allopregnanolone [21-pTFDBzox-AP]
antagonism of alphaxalone's anesthetic action (tadpoles [1]; 2.5 or 10 μM 21-pTFDBzox-AP): no significant antagonism
Loss of righting reflexes (LoRR) (tadpoles [1]; tadpoles exposed to 1, 2, 3 and 10 μM): No LoRR
effect on GABA EC50 (α1β3γ2L GABAAR [2]; 5 μM): did not reduce the GABA EC50
enhancement of EC5 GABA-activated currents (α1β3γ2L GABAAR [2]): 2.6 ± 0.3 fold
fitted maximal enhancement ratio (α1β3γ2L GABAAR [2]; EC5 GABA, Hill slope constrained to 1.7): 2.6 ± 0.3
enhancement of EC10 GABA-activated currents (α1β3 GABAAR [3]; 10 μM compound, EC10 GABA (1 μM)): 2.1± 0.4 fold
fitted maximal enhancement ratio (α1β3 GABAAR [3]; EC10 GABA, Hill slope constrained to 1.7): 2.1 ± 0.4
positive modulation in α1Q242W mutant receptors (α1Q242Wβ3γ2L receptors): eliminated positive modulation
current elicited as % of the maximal GABA response (α1L264Tβ3γ2L receptors; 2 μM, no GABA): approximately 21%
direct increase of inward current in the absence of GABA (α1L264Tβ3γ2L receptors; 2 μM, no GABA): about 50%
Hill coefficient nH of [3H]muscimol binding enhancement (α1β3γ2L GABAAR [4]; detergent/lipid micelles): 1.15 ± 0.36
maximal enhancement of [3H]muscimol binding (α1β3γ2L GABAAR [4]; detergent/lipid micelles): 135 ± 1%
Hill coefficient nH of [3H]muscimol binding enhancement (α1β3γ2L GABAAR [4]; membranes): 1.09 ± 0.22
maximal enhancement of [3H]muscimol binding (α1β3γ2L GABAAR [4]; membranes): 199 ± 30%
Hill coefficient nH of [3H]muscimol binding enhancement (α1β3 GABAAR [5]; detergent/lipid micelles): 1.45 ± 0.51
maximal enhancement of [3H]muscimol binding (α1β3 GABAAR [5]; detergent/lipid micelles): 172 ± 6%
Hill coefficient nH of [3H]muscimol binding enhancement (α1β3 GABAAR [5]; membranes): 1.71 ± 0.10
maximal enhancement of [3H]muscimol binding (α1β3 GABAAR [5]; membranes): 271 ± 7%

CC(=O)[C@H]1CC[C@H]2[C@@H]3CC4(N=N4)[C@H]4C[C@H](O)CC[C@]4(C)[C@H]3C(=O)C[C@]12C [6-azi-OAP, 6-Azi-3α-hydroxy-5α-pregnane-11,20-dione]
decrease of GABA EC50 (α1β3γ2L GABAAR [2]; 15 μM 6-azi-OAP): approximately 3 fold
potentiation of EC5 GABA-activated chloride currents (up to) (α1β3γ2L GABAAR [2]): 10.1 ± 0.67 fold
effect on GABA dose-response curves compared with α1β3γ2L (α1β3 GABAAR [3]; 15 μM, not shown): similar
Hill coefficient nH of [3H]muscimol binding enhancement (α1β3γ2L GABAAR [4]; α1β3γ2 GABAARs): 1.3 ± 0.15
efficacy of modulation of [3H]muscimol binding (α1β3γ2L GABAAR [4]; α1β3γ2 GABAARs): 330 ± 9%

CC(=O)[C@H]1CC[C@H]2[C@@H]3CC4(N=N4)[C@@H]4C[C@H](O)CC[C@]4(C)[C@H]3C(=O)C[C@]12C [6-azi-OP, 6-Azi-3α-hydroxy-5β-pregnane-11,20-dione]
potentiation of EC5 GABA-activated chloride currents (up to) (α1β3γ2L GABAAR [2]): 8.0 ± 1.4 fold
Hill coefficient nH of [3H]muscimol binding enhancement (α1β3γ2L GABAAR [4]; α1β3γ2 GABAARs): 1.6 ± 0.1
efficacy of modulation of [3H]muscimol binding (α1β3γ2L GABAAR [4]; α1β3γ2 GABAARs): 241 ± 3%

C=CC[C@@]1(c2cccc(C3(C(F)(F)F)N=N3)c2)C(=O)NC(=O)N(C)C1=O [R-mTFD-MPAB]
inhibition of photolabeling (α1β3 GABAAR [6]; 60 μM): no inhibition

C[C@]12CC[C@@H](O)C[C@@H]1CC[C@@H]1[C@@H]2CC[C@]2(C)[C@@H](C(=O)CO)CC[C@@H]12 [THDOC, 5α-pregnan-3α, 21-diol-20-one, reference compound]
enhancement of EC5 GABA-activated currents (α1β3γ2L GABAAR [2]): 16 ± 2.1 fold
positive modulation in α1Q242W mutant receptors (α1Q242Wβ3γ2L receptors): eliminated positive modulation
inhibition of photolabeling at high concentrations (α1β3 GABAAR [6]): 60%

CC(=O)[C@H]1CC[C@H]2[C@@H]3CC[C@H]4C[C@H](O)CC[C@]4(C)[C@H]3CC[C@]12C [allopregnanolone, 5α-pregnan-3α-ol-20-one]
reduction of β subunit photolabeling (α1β3 GABAAR [6]; 30 μM, 0.8 μM [3H]21-pTFDBzox-AP): 60%
reduction of β subunit photolabeling (α1β3γ2 GABAAR): 70%

CC(=O)[C@H]1CC[C@H]2[C@@H]3CC[C@H]4C[C@H](O)CC[C@]4(C)[C@H]3C(=O)C[C@]12C [alphaxalone, 5α-pregnan-3α-ol-11,20-dione, reference compound]
EC50 (tadpoles [1]; read-out: anesthetic EC50 (LoRR), alphaxalone alone, 60 minutes equilibration): 1400 ± 300 nM
EC50 (tadpoles [1]; read-out: anesthetic EC50 of alphaxalone, in constant presence of […] 21-pTFDBzox-AP): 920 ± 300 nM
EC50 (tadpoles [7]): 1000 to 2000 nM

CCOC(=O)c1cncn1[C@H](C)c1ccccc1 [etomidate]
inhibition of photolabeling (α1β3 GABAAR [6]; 1 mM): no inhibition

CC(=O)[C@H]1CC[C@H]2[C@@H]3CC[C@@H]4C[C@H](O)CC[C@]4(C)[C@H]3CC[C@]12C [pregnanolone, 5β-pregnan-3α-ol-20-one]
IC50 (α1β3 GABAAR [6]): 700 nM
inhibition of photolabeling at high concentrations (α1β3 GABAAR [6]): 60%

Picrotoxin [reference compound]
outward currents as % of maximal GABA-induced inward currents (α1L264Tβ3γ2L receptors; 2 mM): about 40%

pregnenolone sulfate
inhibition of photolabeling (α1β3 GABAAR [6]; 100 μM): no inhibition
